# HNF4A DNA FP: change in binding of human HNF4 alpha to DNA. activity change, % at 10 µM. HNF4a-FITC DNA binding, fluorescence polarization, 1 h. 0.3% of 360,000 active. P41235; in the data active means activity change above about 30%, passing the limit was not always enough
# TPT1 inh: inhibitors of Candida albicans tRNA 2'-phosphotransferase TPT1 | 0.81% of 300,000 active | inhibition, % at 5 µM | AID 1962 | recombinant caTPT1, FP RNA substrate dephosphorylation;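 active means inhibition above the mean of all tested compounds plus 3 SD, set per screening campaign, cut at about 24% in these data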;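 further: plate controls were DMSO alone for no effect and ferristatin control at 100 nM for full effect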
# IDE act: IDE (human) activation, cell-based. 0.073% of 340,000 active. activation, % at 5.96 µM. HEK cells, FAbeta-B cleavage, fluorescence polarization; 0% vehicle, 100% cell-free pure enzyme wells;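 active means activation above the mean of all tested compounds plus 3 SD, set per screening campaign, cut at about 17% in these data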
# CSN inh: inhibitors of human CSN-mediated cullin deneddylation | Purified CSN, SCF-Nedd8-OG deneddylation, fluorescence polarization | inhibition, % at 12.5 µM | 0.38% of 360,000 active | AID 651999;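 active means pattern-corrected inhibition above about 35%, with an unprinted fluorescence ratio check between 0.5 and 1.5, limit read from the data, passing the limit was not always enough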;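 further: 0% = enzyme with substrate and 100% = substrate without enzyme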
# Target sequence (Q92905 whole entry, looked up, one chain of several): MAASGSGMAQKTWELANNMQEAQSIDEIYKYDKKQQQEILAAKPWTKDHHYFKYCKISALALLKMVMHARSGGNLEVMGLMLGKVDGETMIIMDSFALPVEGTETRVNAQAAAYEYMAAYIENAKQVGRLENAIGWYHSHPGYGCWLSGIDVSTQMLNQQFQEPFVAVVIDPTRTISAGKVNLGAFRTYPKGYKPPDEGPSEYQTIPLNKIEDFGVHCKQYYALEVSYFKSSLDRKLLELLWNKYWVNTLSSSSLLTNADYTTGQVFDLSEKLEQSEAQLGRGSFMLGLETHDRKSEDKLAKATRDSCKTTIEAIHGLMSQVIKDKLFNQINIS
#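 Material: human Csn5 produced in HEK293T cells; Input: enzyme 0.24 nM; Reagent: SCFSkp2-Nedd8OG substrate at 10 nM final; Dosing: 12.5 µM compound; Incubation: 90 min reaction at room temperature; Detection: fluorescence polarization of the substrate; Evaluation: % inhibition of substrate cleavage by Csn5; Control set: substrate-only high control, full reaction low control.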
# IDE cell inh: inhibits human insulin-degrading enzyme in HEK cells; P14735; FAbetaB cleavage, fluorescence polarization; inhibition, % at 5.59 µM; 0.41% of 320,000 active;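 active means percent inhibition above the average of all tested compounds plus 3 SD, set per screening campaign, cut at about 16% in these data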;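 further: IDE supplied by intact live HEK cells; FP after avidin binding of uncleaved biotin substrate so inhibition keeps polarization high; 0% = DMSO wells and 100% = 60 µM reference IDE inhibitor Ii1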
# An asterisk follows results filed as active; x = no result given. An excerpt weighted towards active compounds, which were near 1.4% of everything screened.
SMILES,HNF4A DNA FP,TPT1 inh,IDE act,CSN inh,IDE cell inh
COc1ccc(Cn2c(O)c(/C=N/NC(=O)c3cccnc3)c3ccccc3c2=O)cc1,44*,x,-10,31,x
Cc1ccc(-c2nc(NC(=O)CSc3nnc4scc(-c5ccccc5)n34)ns2)cc1,-3,3,0,37*,-3
N#C/C(=C\c1ccc(C(=O)O)cc1)c1nc2sc3c(c2c(=O)[nH]1)CCCC3,11,x,-7,70*,x
O=C(CCl)NCCN1C(=O)S/C(=C\c2cccnc2)C1=O,12,1,0,62*,0
COc1ccc(NC(=O)c2cccc(-n3c(C)ccc3C)c2)c(OC)c1,9,16,-7,2,5
Cc1cc(C)cc(NCc2cc(=O)oc3cc(-c4ccccc4)c(O)cc23)c1,-3,-2,-2,-1,5
CCOC(=O)Cc1csc(NC(=O)c2sc3nc4c(C)cc(C)cc4cc3c2N)n1,40*,12,-10,4,4
COC(=O)CCC(=O)OC1(C)C(=O)C=C2C=C(c3ccsc3)OC=C2C1=O (stereo not drawn),8,10,2,38*,-5
C=CCNc1nc(NCc2ccc(N(C)C)cc2)c2sc(-c3ccccc3)cc2n1,0,x,x,49*,x
CCCCCCCCN1C(=O)[C@H](CC(=O)N2CCN(C(=O)C3CC3)CC2)C[C@@]2(C(=O)OC)CC(C)(C)CC=C12,2,x,x,0,x
COc1ccc(/C=C2\SC(=O)N(CCC(=O)Nc3ccccc3)C2=O)cc1OC,3,-2,3,-8,0
C=CCN1C(=O)C(CC(=O)NCC)SC1=Nc1ccccc1CC (stereo not drawn),2,0,1,-1,0
Cc1ccsc1C1C=C(c2cccc(Br)c2)Nc2ncnn21 (stereo not drawn),-26,-85,-34,-21,25*
COc1ccc(/C=C2\CC/C(=C\c3ccc(OC)c(OC)c3)C2=O)cc1OC,7,3,1,15,-5
O=C(O)c1ccccc1Nc1ccc([N+](=O)[O-])c2nonc12,7,-24,22*,7,-14
COc1cc(C2Nc3cccc4cccc(c34)N2)ccc1O,0,0,19*,-2,-1
COc1ccc(-c2csc(-n3ncc(-c4ccccn4)c3N)n2)cc1,28*,0,2,1,5
COc1ccc2c3c([nH]c2c1)C1CC2C(CC(O)C(OC)C2CO)CN1CC3 (stereo not drawn),12,-2,2,-3,1
COc1ccc(OCCOc2ccc(/C=C3\C(=N)N4N=C(C)SC4=NC3=O)cc2)cc1,-10,x,5,46*,2
Cc1cn2c(N)c(C=C3C=C(Cl)C(=O)C(Cl)=C3)c(=O)nc2s1,108*,x,-32,62,x
CC(=O)NS(=O)(=O)c1ccc(NC(=S)NC(=O)c2ccco2)cc1,14,-5,-3,93*,-3
COC(=O)c1cccc(N2CCCC2=O)c1,-1,1,5,-2,2
Nc1ccc2cc3[nH]c4cc(N)ccc4c3nc2c1,-108,x,53*,-75,x
O=C(Nc1ccccc1-c1nc2ccccc2[nH]1)c1ccc(N2C(=O)CCC2=O)cc1,85*,3,0,54*,6
CN(C)c1ccc([C@@H]2[C@@H]([N+](=O)[O-])[C@H]3C=Cc4ccccc4N3[C@H]2C(=O)c2ccc(Cl)cc2)cc1,30,82*,-15,24,7
SMILES,HNF4A DNA FP,TPT1 inh,IDE act,CSN inh,IDE cell inh
O=C(Cn1c(CO)nc2ccccc21)NCc1ccc2c(c1)OCO2,4,-4,-3,5,-2
CCOC(=O)[C@]12CCC=C1N(Cc1ccc(Cl)cc1Cl)C(=O)[C@H](CC(=O)N1CCOCC1)C2,-1,x,x,2,x
Cc1ccc(S(=O)(=O)N2[C@@H](CCO)OC[C@H]2C(C)C)cc1,2,x,x,1,x
Cc1ccc(NC(=O)CCCCCC2NC(=O)NC2C)cc1 (stereo not drawn),-1,-1,-13,-3,5
COC(=O)C(C(=O)OC)c1ncccc1[N+](=O)[O-],-2,-5,18*,1,-3
O=[N+]([O-])c1ccc(N/N=C/c2ccc(OCc3cccc4ccccc34)cc2)nc1,35*,14,4,70*,-1
Cc1occc1-c1nnc(SCC(=O)c2c(N)n(C3CC3)c(=O)[nH]c2=O)n1C,-1,x,0,3,0
CCc1ccccc1NC(=O)CN1CCN(CC(=O)Nc2ccc3c(c2)OC2(CCCCC2)O3)CC1,0,x,7,46*,x
CCCN1CCC(NC(=O)C2CC=CCC2C(=O)O)CC1 (stereo not drawn),0,-4,3,2,3
O=C1/C(=C\c2cccc(O)c2O)SC(=S)N1Cc1ccccc1,2,5,-28,1,9

# Screening data as filed in PubChem BioAssay.
